Experimental data from ChEMBL document CHEMBL4414574, “Structure-Based Discovery and Development of a Series of Potent and Selective Bromodomain and Extra-Terminal Protein Inhibitors” (J Med Chem, 2019).
Activity calls are given as the source filed them. The rule behind the calls is not given here.

What was measured:
[1] = Tmax in ICR mouse brain at 50 mg/kg, po administered via gavage measured after 0.25 to 24 hrs by UPLC/MS analysis; type: ADME, organism-based
Outline: (§1)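 Male ICR mice dosed orally at 50 mg/kg in 1% DMSO/0.5% HPMC; drug measured in plasma and brain.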

[2] = tested on: MV4-11; experiment: Induction of apoptosis in human MV4-11 cells assessed as increase in cleaved caspase-7 level after 24 hrs by Western blot analysis; type: functional, cell-based
Outline: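 MV4-11 cells exposed to compound at the indicated doses for 24 h; lysates probed by Western blotting for the target protein, with GAPDH as loading control.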

[3] = biological target: Bromodomain-containing protein 3 (Homo sapiens) (UniProt Q15059); experiment: Binding affinity to human partial length BRD3 bromodomain 1 (P24 to E144 residues) expressed in Escherichia coli BL21 cells assessed as residual binding level at 1 uM measured after 1 hr by quantitative PCR based BROMOscan assay relative to control
Outline: (§2)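 A BROMOScan competition-binding panel of 32 bromodomains was run at a single 1 μM compound concentration. Results are primary-screen 'Percent Control', where lower values indicate stronger binding.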

[4] = tested on: KG-1; experiment: Antiproliferative activity against human KG1 cells after 72 hrs by CCK8 or SRB assay; type: functional, cell-based
[5] = biological target: Cytochrome P450 2C9 (Homo sapiens, UniProt P11712); experiment: Time-dependent inhibition of CYP2C9 in human liver microsomes at 10 uM using diclofenac as substrate preincubated up to 30 mins followed by NADPH generating system addition and measured after 10 mins; type: ADME
Outline: (§3)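 Human liver microsomes 0.2 mg/mL, 100 mM phosphate pH 7.4, 10 μM test compound, preincubated 0, 5, 10 and 30 min at 37 °C; then NADPH plus probe cocktail (5 μM midazolam, 50 μM testosterone, 5 μM dextromethorphan, 10 μM diclofenac, 50 μM phenacetin, 50 μM S-(+)-mephenytoin) added; 10 min reaction; kobs in units of 10^-4/min.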

[6] = Half life in rat plasma at 3 mg/kg, iv; type: ADME, organism-based
[7] = Ratio of drug level in brain to plasma in ICR mouse at 50 mg/kg, po administered via gavage measured after 0.25 to 24 hrs by UPLC/MS analysis; type: ADME, organism-based; outline: as §1
[8] = Half life in dog plasma at 1 mg/kg, iv; type: ADME, organism-based, Canis lupus familiaris
[9] = biological target: Protein polybromo-1 (Homo sapiens) (UniProt Q86U86); experiment: Binding affinity to human partial length PB1 bromodomain 5 (S645 to D766 residues) expressed in Escherichia coli BL21 cells assessed as residual binding level at 1 uM measured after 1 hr by quantitative PCR based BROMOscan assay relative to control
Outline: (§4)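 Bromodomain panel screen (32 bromodomains) run at 1 μM single concentration; primary binding reported as 'Percent Control', lower values meaning stronger interaction.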

[10] = tested on: HuTu80; experiment: Antiproliferative activity against human HuTu 80 cells after 72 hrs by CCK8 or SRB assay; type: functional, cell-based
[11] = tested on: MV4-11; experiment: Induction of apoptosis in human MV4-11 cells assessed as reduction in c-IAP1 level after 24 hrs by Western blot analysis; type: functional, cell-based
[12] = biological target: Bromodomain and WD repeat-containing protein 1 (Homo sapiens) (UniProt Q9NSI6); experiment: Binding affinity to human partial length BRWD1 (A1310 to E1430 residues) expressed in Escherichia coli BL21 cells assessed as residual binding level at 1 uM measured after 1 hr by quantitative PCR based BROMOscan assay relative to control; outline: as §2
[13] = AUC (0 to infinity) in dog plasma at 3 mg/kg, po; type: ADME, organism-based, Canis lupus familiaris; design: dose 3 mg/kg, route oral, time infinity
Outline: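 Compound was given orally or intravenously in 1% DMSO/0.5% HPMC vehicle. Concentrations in plasma, or in brain where stated, gave Tmax, Cmax, T1/2, AUC0-t and AUC0-inf.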

[14] = Cmax in ICR mouse brain at 50 mg/kg, po administered via gavage measured after 0.25 to 24 hrs by UPLC/MS analysis; type: ADME, organism-based; design: dose 50 mg/kg, route oral
Outline: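 Male ICR mice dosed orally in 1% DMSO/0.5% HPMC vehicle; plasma or brain drug levels used to derive Tmax, Cmax, AUC0-t, AUC0-inf and T1/2.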

[15] = biological target: Transcription initiation factor TFIID subunit 1-like (Homo sapiens) (UniProt Q8IZX4); experiment: Binding affinity to human partial length TAF1L bromodomain 2 (Q1523 to D1654 residues) expressed in Escherichia coli BL21 cells assessed as residual binding level at 1 uM measured after 1 hr by quantitative PCR based BROMOscan assay relative to control; outline: as §4
[16] = Bioavailability in rat at 3 mg/kg, iv; type: ADME, organism-based; details: in vivo
[17] = tested on: MV4-11; experiment: Induction of apoptosis in human MV4-11 cells assessed as reduction in c-IAP2 level after 24 hrs by Western blot analysis; type: functional, cell-based
[18] = biological target: Bromodomain testis-specific protein (Homo sapiens) (UniProt Q58F21); experiment: Binding affinity to human partial length BRDT bromodomain 2 (K250 to E382 residues) expressed in Escherichia coli BL21 cells assessed as residual binding level at 1 uM measured after 1 hr by quantitative PCR based BROMOscan assay relative to control; outline: as §2
[19] = Half life in rat liver microsomes; type: ADME, Microsome
[20] = biological target: CREB-binding protein (Homo sapiens) (UniProt Q92793); experiment: Binding affinity to human partial length CREBBP (R1081 to G1197 residues) expressed in Escherichia coli BL21 cells assessed as residual binding level at 1 uM measured after 1 hr by quantitative PCR based BROMOscan assay relative to control; outline: as §2
[21] = biological target: Cytochrome P450 3A4 (Homo sapiens, UniProt P08684); experiment: Time-dependent inhibition of CYP3A4 in human liver microsomes at 10 uM using midazolam or testosterone as substrate preincubated up to 30 mins followed by NADPH generating system addition and measured after 10 mins; type: ADME; outline: as §3
[22] = biological target: SWI/SNF-related matrix-associated actin-dependent regulator of chromatin subfamily A member 4 (Homo sapiens) (UniProt P51532); experiment: Binding affinity to human partial length SMARCA4 (A1448 to S1575 residues) expressed in Escherichia coli BL21 cells assessed as residual binding level at 1 uM measured after 1 hr by quantitative PCR based BROMOscan assay relative to control; outline: as §4
[23] = tested on: MV4-11; experiment: Antitumor activity against human MV4-11 cells xenografted in po dosed Balb/c nude mouse assessed as tumor growth inhibition administered once daily and measured twice a week by caliper method; type: functional, organism-based
[24] = tested on: AGS; experiment: Antiproliferative activity against human AGS cells after 72 hrs by CCK8 or SRB assay; type: functional, cell-based
[25] = AUC (0 to infinity) in ICR mouse at 10 mg/kg, po administered via gavage measured after 0.25 to 24 hrs by UPLC/MS analysis; type: ADME, organism-based; design: dose 10 mg/kg, route oral, time infinity; details: in vivo
Outline: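 Male ICR mice were dosed orally in 1% DMSO/0.5% HPMC vehicle. Plasma (and brain, where stated) concentrations gave Tmax, Cmax, T1/2, AUC0-t and AUC0-inf.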

[26] = biological target: Bromodomain adjacent to zinc finger domain protein 2A (Homo sapiens) (UniProt Q9UIF9); experiment: Binding affinity to human partial length BAZ2A (M1792 to L1905 residues) expressed in Escherichia coli BL21 cells assessed as residual binding level at 1 uM measured after 1 hr by quantitative PCR based BROMOscan assay relative to control; outline: as §2
Bromodomain adjacent to zinc finger domain protein 2A (Homo sapiens), sequence (Q9UIF9 whole entry, the tested form may be a part): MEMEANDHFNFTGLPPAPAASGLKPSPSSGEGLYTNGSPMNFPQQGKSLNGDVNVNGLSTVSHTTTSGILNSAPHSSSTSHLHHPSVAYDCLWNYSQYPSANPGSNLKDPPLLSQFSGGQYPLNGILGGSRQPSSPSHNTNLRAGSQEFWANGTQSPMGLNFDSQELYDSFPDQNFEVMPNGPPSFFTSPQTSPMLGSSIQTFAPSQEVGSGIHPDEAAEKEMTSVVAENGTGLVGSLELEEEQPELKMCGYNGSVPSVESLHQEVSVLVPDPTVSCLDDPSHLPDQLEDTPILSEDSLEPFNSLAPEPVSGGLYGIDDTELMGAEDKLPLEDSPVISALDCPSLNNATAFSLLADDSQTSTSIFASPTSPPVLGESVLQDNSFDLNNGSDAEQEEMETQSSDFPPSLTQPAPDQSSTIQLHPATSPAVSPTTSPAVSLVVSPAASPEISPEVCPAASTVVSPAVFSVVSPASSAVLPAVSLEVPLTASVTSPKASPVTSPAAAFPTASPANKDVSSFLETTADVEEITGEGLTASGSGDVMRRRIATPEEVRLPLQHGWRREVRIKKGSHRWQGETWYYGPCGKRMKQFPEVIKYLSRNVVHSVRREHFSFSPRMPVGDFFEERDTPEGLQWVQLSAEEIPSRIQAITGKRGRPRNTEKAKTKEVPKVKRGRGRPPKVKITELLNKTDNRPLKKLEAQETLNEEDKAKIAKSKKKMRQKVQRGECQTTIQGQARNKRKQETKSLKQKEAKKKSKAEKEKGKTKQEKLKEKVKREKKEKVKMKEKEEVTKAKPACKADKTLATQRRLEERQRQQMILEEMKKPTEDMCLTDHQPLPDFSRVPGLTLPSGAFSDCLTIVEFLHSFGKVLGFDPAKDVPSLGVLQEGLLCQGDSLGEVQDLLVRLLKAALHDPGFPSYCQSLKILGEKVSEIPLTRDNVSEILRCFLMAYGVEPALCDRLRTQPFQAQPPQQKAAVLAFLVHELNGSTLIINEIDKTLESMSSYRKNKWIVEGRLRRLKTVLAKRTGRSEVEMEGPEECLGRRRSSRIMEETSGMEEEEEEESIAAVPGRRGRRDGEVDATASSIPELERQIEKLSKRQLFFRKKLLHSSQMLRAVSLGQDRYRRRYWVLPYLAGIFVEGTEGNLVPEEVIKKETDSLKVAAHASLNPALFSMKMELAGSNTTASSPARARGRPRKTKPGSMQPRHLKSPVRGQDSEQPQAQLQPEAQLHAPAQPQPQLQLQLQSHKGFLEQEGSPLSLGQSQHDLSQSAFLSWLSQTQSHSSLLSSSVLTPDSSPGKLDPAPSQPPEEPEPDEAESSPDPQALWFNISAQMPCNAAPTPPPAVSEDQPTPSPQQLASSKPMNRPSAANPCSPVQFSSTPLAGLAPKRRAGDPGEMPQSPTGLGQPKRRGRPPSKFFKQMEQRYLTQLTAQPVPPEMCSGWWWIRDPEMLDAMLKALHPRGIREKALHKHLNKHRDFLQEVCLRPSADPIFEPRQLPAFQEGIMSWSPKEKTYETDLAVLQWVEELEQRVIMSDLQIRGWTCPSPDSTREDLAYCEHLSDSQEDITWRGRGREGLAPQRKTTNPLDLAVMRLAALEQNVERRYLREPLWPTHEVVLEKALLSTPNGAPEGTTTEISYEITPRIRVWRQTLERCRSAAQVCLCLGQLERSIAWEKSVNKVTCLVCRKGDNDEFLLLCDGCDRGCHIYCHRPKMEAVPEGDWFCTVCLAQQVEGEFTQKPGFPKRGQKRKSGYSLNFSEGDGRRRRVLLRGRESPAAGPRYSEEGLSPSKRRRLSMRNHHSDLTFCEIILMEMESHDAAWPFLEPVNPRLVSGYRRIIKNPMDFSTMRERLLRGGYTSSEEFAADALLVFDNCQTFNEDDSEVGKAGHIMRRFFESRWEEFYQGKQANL

Cytochrome P450 3A4, sequence (P08684 whole entry, the tested form may be a part): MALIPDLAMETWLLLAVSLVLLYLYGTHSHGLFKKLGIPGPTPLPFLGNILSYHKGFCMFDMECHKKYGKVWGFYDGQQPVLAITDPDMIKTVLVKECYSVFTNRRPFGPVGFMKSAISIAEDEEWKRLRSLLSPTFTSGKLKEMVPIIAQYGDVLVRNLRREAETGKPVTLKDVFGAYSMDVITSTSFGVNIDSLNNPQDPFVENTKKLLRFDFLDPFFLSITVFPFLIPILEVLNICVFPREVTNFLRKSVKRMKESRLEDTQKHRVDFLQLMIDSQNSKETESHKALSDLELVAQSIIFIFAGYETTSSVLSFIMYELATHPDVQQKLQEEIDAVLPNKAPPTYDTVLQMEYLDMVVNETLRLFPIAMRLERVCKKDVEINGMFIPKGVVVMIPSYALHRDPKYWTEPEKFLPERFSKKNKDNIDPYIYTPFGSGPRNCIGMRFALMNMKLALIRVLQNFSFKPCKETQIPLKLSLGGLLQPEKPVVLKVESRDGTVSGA
Bromodomain-containing protein 3 (Homo sapiens), sequence (Q15059 2-726 limits assumed): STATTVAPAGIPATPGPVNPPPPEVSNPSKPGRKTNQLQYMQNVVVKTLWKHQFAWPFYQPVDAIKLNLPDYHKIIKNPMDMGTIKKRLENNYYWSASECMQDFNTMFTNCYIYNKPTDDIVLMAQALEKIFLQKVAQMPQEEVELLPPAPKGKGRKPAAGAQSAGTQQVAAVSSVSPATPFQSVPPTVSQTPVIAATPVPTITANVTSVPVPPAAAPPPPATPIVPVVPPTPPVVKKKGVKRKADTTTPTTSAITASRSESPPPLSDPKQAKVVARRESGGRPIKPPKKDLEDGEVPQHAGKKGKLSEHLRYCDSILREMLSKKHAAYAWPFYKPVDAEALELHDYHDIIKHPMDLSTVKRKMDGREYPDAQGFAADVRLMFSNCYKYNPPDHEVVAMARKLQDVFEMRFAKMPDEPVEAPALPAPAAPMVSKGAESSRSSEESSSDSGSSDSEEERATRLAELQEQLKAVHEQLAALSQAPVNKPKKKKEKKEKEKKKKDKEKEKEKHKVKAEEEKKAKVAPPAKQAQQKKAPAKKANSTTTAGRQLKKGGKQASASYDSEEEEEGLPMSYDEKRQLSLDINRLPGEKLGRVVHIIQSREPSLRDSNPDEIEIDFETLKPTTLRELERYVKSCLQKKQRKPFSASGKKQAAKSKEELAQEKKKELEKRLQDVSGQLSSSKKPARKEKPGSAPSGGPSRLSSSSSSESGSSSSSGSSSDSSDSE
Protein polybromo-1 (Homo sapiens), sequence (Q86U86 whole entry, the tested form may be a part): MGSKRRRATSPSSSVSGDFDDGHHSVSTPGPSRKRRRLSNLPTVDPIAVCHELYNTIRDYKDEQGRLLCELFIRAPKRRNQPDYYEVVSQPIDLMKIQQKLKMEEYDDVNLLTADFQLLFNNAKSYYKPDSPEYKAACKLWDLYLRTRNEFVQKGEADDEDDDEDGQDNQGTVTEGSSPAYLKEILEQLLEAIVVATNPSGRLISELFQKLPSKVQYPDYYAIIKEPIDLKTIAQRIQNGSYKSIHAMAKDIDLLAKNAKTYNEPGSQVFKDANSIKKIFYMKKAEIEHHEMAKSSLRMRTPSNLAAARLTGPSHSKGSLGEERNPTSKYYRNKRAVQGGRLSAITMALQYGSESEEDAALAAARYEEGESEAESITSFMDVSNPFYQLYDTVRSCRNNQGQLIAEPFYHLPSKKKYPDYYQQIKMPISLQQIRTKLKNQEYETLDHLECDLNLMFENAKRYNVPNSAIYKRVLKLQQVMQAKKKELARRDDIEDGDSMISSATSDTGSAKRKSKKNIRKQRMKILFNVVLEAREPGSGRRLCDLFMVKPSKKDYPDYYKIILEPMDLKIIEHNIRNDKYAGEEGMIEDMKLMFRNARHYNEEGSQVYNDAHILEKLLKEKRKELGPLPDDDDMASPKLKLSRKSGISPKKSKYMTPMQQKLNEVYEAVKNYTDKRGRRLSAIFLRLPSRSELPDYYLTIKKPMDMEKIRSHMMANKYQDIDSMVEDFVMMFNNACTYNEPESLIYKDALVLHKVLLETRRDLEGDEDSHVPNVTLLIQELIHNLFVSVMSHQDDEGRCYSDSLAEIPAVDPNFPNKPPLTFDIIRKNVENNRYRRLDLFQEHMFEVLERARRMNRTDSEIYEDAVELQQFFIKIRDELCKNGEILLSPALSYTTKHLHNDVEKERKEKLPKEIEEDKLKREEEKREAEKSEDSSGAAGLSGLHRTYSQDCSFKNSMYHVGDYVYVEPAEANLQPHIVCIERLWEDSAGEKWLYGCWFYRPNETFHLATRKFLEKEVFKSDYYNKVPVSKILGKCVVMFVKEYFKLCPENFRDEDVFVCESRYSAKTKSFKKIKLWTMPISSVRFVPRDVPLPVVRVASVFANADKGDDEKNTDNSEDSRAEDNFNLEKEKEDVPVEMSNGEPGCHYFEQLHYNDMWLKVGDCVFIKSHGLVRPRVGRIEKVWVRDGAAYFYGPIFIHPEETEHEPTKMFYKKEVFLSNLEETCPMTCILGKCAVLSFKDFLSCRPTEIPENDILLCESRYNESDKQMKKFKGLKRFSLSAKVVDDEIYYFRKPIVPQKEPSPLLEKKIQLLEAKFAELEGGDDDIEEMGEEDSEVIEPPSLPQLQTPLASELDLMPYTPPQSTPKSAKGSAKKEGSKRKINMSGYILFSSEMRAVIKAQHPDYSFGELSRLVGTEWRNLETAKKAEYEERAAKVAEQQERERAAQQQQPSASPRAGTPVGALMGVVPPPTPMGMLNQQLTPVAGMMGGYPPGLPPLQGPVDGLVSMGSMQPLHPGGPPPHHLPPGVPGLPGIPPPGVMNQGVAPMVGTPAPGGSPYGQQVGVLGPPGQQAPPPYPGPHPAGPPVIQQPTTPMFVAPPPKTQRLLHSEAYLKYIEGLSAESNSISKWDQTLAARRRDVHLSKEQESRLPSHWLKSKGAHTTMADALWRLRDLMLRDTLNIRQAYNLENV

## Cc1ccc(-n2nc(C(=O)N3C[C@@H](C)N[C@@H](C)C3)nc2-c2ccc3c(c2)N(C2CCCC2)[C@H](C)C(=O)N3C)cc1
[1]
  Tmax: 1 h
[2]
  Activity: Dose-dependent effect
[3]
  Activity: < 5%
[4]
  Activity: Active
[5]
  TDI: Not Active
[6]
  half-life: 1.8 h
[7]
  BPR: 13.9%
[8]
  half-life: 9.4 h
[9]
  Activity: 70 to 100%
[10]
  Activity: Active
[11]
  Activity: Dose-dependent effect
[12]
  Activity: 70 to 100%
[13]
  AUC(0-inf): 798 ng·h/mL
[14]
  Cmax: 377 ng/mL
[15]
  Activity: 20 to 50%
[16]
  bioavailability: 18.2%
[17]
  Activity: Dose-dependent effect
[18]
  Activity: < 5%
[19]
  half-life: 0.817 h
[20]
  Activity: 50 to 70%
[21]
  TDI: 8 ×10⁻⁴ /min
[22]
  Activity: 70 to 100%
[23]
  TGI: Dose-dependent effect
[24]
  Activity: Active
[25]
  AUC(0-inf): 7390 ng·h/mL
[26]
  Activity: 70 to 100%
